Assay results as given in ChEMBL document CHEMBL4732105, “First orally bioavailable prodrug of proteolysis targeting chimera (PROTAC) degrades cyclin-dependent kinases 2/4/6 in vivo” (Eur J Med Chem, 2021).
The source made the active and inactive calls. No cut-off for these calls is given here.

Experiments:
[1] = tested on: A-375; assay: Induction of cell cycle arrest in human A-375 cells assessed as accumulation at G0/G1 phase upto […] incubated for 48 hrs by propidium iodide staining based flow cytometry; assay type: functional
Outline: (§1)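 Tumor cells incubated 48 h in complete medium with compound or DMSO at various concentrations, stained with propidium iodide, and DNA content read by flow cytometry. G0/G1, S and G2/M fractions reported; mean ± SD, n = 3, Student's t-test.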

[2] = target: T1, Protein cereblon/Cyclin-dependent kinase 4 (Mus musculus) (UniProt P30285+Q8C7D2); assay: Protac activity at CRBN/CDK4 in mouse B16F10 cells assessed as induction of CDK4 protein degradation after 12 hrs by Western blot analysis; assay type: cell-based; details: B16-F10, dose 62.5-1000 nM
Outline: (§2)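 B16F10 and A375 cells treated with DMSO or serial dilutions of compound for 12 h (concentration series), or for the indicated times (time course). CDK2, CDK4 and CDK6 protein levels determined by western blot.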

[3] = target: Protein cereblon/Cyclin-dependent kinase 4 (Homo sapiens) (UniProt P11802+Q96SW2); assay: Protac activity at CRBN/CDK4 in human A-375 cells assessed as induction of CDK4 protein degradation after 12 hrs by Western blot analysis; assay type: cell-based; details: dose 62.5-1000 nM; outline: as §2
[4] = target: Protein cereblon/Cyclin-dependent kinase 2 (Mus musculus) (UniProt P97377+Q8C7D2); assay: Protac activity at CRBN/CDK2 in mouse B16F10 cells assessed as induction of CDK2 protein degradation at 500 nM by Western blot analysis; assay type: cell-based; details: B16-F10, time hrs <=12, TDE = time-dependent effect; outline: as §2
[5] = target: Protein cereblon/Cyclin-dependent kinase 2 (Homo sapiens) (UniProt P24941+Q96SW2); assay: Protac activity at CRBN/CDK2 in human A-375 cells assessed as induction of CDK2 protein degradation at 1000 nM by Western blot analysis; assay type: cell-based; details: time hrs <=12, TDE = time-dependent effect; outline: as §2
[6] = target: Protein cereblon/Cyclin-dependent kinase 6 (Homo sapiens) (UniProt Q00534+Q96SW2); assay: Protac activity at CRBN/CDK6 in human A-375 cells assessed as induction of CDK6 protein degradation at 1000 nM by Western blot analysis; assay type: cell-based; details: time hrs <=12, TDE = time-dependent effect; outline: as §2
[7] = target: T1, Protein cereblon/Cyclin-dependent kinase 4 (Mus musculus); assay: Protac activity at CRBN/CDK4 in mouse B16F10 cells assessed as induction of CDK4 protein degradation at 100 nM for 6 hrs in presence of proteasome inhibitor MG132 by Western blot analysis; assay type: cell-based; details: B16-F10
Outline: (§3)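 B16F10 cells pre-treated 2 h with DMSO, pomalidomide (10 μM), MG132 (20 μM) or a parent CDK ligand, then exposed to 100 nM degrader for 6 h. CDK2/4/6 protein levels read by western blot.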

[8] = target: Protein cereblon/Cyclin-dependent kinase 6 (Mus musculus) (UniProt Q8C7D2+Q64261); assay: Protac activity at CRBN/CDK6 in mouse B16F10 cells assessed as induction of CDK6 protein degradation at 100 nM for 6 hrs in presence of proteasome inhibitor MG132 by Western blot analysis; assay type: cell-based; details: B16-F10; outline: as §3
[9] = tested on: B16-F10; assay: Induction of apoptosis in mouse B16F10 cells assessed as increase in cleaved caspase 3 level incubated for 48 hrs by Western blot analysis; assay type: functional, cell-based; details: dose nM <=1000, time 48.0 hrs
Outline: (§4)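 A375 and B16F10 cells incubated with compound for 48 h. Cleaved caspase-3, cleaved PARP, total P53, Bcl-2 and Bax measured by western blot.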

[10] = tested on: A-375; assay: Induction of apoptosis in human A-375 cells assessed as increase in cleaved caspase 3 level incubated for 48 hrs by Western blot analysis; assay type: functional, cell-based; details: dose nM <=2000, time 48.0 hrs; outline: as §4
[11] = tested on: B16-F10; assay: Induction of apoptosis in mouse B16F10 cells assessed as increase in P-53 level upto 1000 nM incubated for 48 hrs by Western blot analysis; assay type: functional, cell-based; details: dose nM <=1000, time 48.0 hrs; outline: as §4
[12] = tested on: A-375; assay: Induction of apoptosis in human A-375 cells assessed as increase in P-53 level upto 2000 nM incubated for 48 hrs by Western blot analysis; assay type: functional, cell-based; details: dose nM <=2000, time 48.0 hrs; outline: as §4
[13] = tested on: A-375; assay: Induction of apoptosis in human A-375 cells assessed as decrease in Bcl-2 level upto 2000 nM incubated for 48 hrs by Western blot analysis; assay type: functional, cell-based; details: dose nM <=2000, time 48.0 hrs; outline: as §4
[14] = Cmax in Sprague-Dawley rat at 10 mg/kg, iv; assay type: ADME, organism-based; set-up: route intravenous, dose 10 mg/kg; details: in vivo
[15] = Tmax in Sprague-Dawley rat at 200 mg/kg, po; assay type: ADME, organism-based; details: in vivo
Outline: (§5)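 SD rats, n = 3, single dose of prodrug: IV by tail vein at 10 mg/Kg, or PO at 200 mg/Kg. Plasma levels of prodrug and released active degrader followed over 0–12 h. Parameters derived by a non-compartmental model.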

[16] = Tmax in Sprague-Dawley rat at 10 mg/kg, iv; assay type: ADME, organism-based; details: in vivo; outline: as §5
[17] = AUC (0 to 12 hrs) in Sprague-Dawley rat at 200 mg/kg, po; assay type: ADME, organism-based; set-up: time < 12 hr, route oral, dose 200 mg/kg; details: in vivo
Outline: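 Single oral dose of 200 mg/Kg to SD rats (n = 3). Prodrug and released active degrader quantified in plasma over 0–12 h; Cmax, Tmax and AUC0-12 derived by non-compartmental model.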

[18] = target: T1, Protein cereblon/Cyclin-dependent kinase 4 (Mus musculus); assay: Protac activity at CRBN/CDK4 in mouse B16F10 cells assessed as induction of CDK4 protein degradation at 100 nM for 6 hrsin presence of Pomalidomide by Western blot analysis; assay type: cell-based; details: B16-F10, time 6.0 hrs; outline: as §3
[19] = tested on: B16-F10; assay: Induction of apoptosis in mouse B16F10 cells assessed as viable cells at 500 nM incubated for 48 hrs by Annexin V-FITC/PI staining based flow cytometry (reference value: 95.9%); assay type: functional; details: read-out: Activity
[20] = tested on: B16-F10; assay: Induction of apoptosis in mouse B16F10 cells assessed as late apoptotic cells at 125 nM incubated for 48 hrs by Annexin V-FITC/PI staining based flow cytometry (reference value: 0.551%); assay type: functional
[21] = tested on: B16-F10; assay: Induction of apoptosis in mouse B16F10 cells assessed as necrotic cells at 500 nM incubated for 48 hrs by Annexin V-FITC/PI staining based flow cytometry (reference value: 0.21%); assay type: functional
[22] = tested on: A-375; assay: Induction of apoptosis in human A-375 cells assessed as viable cells at 500 nM incubated for 48 hrs by Annexin V-FITC/PI staining based flow cytometry (reference value: 93.3%); assay type: functional; details: read-out: Activity
[23] = tested on: A-375; assay: Induction of apoptosis in human A-375 cells assessed as viable cells at 1000 nM incubated for 48 hrs by Annexin V-FITC/PI staining based flow cytometry (reference value: 93.3%); assay type: functional; details: read-out: Activity
[24] = tested on: A-375; assay: Induction of apoptosis in human A-375 cells assessed as early apoptotic cells at 250 nM incubated for 48 hrs by Annexin V-FITC/PI staining based flow cytometry (reference value: 2.82%); assay type: functional
[25] = tested on: B16-F10; assay: Induction of cell cycle arrest in mouse B16-F10 cells assessed as accumulation at G2 phase at 100 uM incubated for 48 hrs by propidium iodide staining based flow cytometry (reference value: 18.22%); assay type: functional
[26] = tested on: A-375; assay: Induction of cell cycle arrest in human A-375 cells assessed as accumulation at G1 phase at 500 uM incubated for 48 hrs by propidium iodide staining based flow cytometry (reference value: 58.26%); assay type: functional; outline: as §1
[27] = tested on: A-375; assay: Induction of cell cycle arrest in human A-375 cells assessed as accumulation at G1 phase at 1000 uM incubated for 48 hrs by propidium iodide staining based flow cytometry (reference value: 58.26%); assay type: functional; outline: as §1

T1 sequence (P30285 whole entry, looked up): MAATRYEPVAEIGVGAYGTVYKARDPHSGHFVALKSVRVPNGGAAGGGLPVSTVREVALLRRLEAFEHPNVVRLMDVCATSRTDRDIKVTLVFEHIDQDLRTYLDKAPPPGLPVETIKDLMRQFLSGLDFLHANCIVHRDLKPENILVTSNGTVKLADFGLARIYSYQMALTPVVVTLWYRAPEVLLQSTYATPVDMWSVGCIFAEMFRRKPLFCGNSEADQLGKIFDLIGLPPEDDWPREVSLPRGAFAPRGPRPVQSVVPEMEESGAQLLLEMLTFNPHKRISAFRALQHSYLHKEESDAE
T1 sequence (Q8C7D2 whole entry, looked up): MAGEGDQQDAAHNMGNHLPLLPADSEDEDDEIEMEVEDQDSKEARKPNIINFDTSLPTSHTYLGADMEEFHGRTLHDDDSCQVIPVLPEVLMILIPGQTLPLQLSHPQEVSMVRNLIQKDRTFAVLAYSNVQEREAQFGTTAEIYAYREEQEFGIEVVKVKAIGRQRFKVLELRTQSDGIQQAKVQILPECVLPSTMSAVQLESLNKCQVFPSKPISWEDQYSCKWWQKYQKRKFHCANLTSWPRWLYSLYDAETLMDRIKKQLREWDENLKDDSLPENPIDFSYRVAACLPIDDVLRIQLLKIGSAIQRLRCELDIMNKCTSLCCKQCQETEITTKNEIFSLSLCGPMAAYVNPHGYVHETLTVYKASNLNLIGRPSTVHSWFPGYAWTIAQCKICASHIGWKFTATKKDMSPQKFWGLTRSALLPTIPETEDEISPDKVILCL
Sequence of Protein cereblon/Cyclin-dependent kinase 6 (Homo sapiens) (Q00534 whole entry, looked up): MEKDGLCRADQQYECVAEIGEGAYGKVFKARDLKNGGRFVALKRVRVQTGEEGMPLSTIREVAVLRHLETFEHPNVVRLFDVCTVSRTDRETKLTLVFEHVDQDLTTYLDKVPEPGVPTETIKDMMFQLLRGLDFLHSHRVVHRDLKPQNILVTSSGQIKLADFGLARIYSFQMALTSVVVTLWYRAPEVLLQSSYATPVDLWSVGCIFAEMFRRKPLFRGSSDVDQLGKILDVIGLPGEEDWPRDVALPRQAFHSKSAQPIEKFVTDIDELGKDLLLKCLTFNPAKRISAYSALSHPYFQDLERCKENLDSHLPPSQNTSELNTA
Sequence of Protein cereblon/Cyclin-dependent kinase 6 (Homo sapiens) (Q96SW2 whole entry, looked up): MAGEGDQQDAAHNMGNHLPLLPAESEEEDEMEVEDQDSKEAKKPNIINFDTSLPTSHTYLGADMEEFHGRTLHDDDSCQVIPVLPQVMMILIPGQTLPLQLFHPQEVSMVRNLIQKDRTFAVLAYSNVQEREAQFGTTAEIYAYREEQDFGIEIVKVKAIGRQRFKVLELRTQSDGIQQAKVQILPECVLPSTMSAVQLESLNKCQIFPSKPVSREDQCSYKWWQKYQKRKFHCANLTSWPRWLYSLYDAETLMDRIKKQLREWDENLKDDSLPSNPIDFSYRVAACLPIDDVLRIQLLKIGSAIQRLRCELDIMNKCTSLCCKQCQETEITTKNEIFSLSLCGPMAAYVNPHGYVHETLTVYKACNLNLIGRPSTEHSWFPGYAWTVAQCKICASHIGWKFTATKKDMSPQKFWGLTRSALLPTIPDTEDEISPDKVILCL
Sequence of Protein cereblon/Cyclin-dependent kinase 2 (Mus musculus) (Q8C7D2 whole entry, looked up, other chains not shown): as the sequence (Q8C7D2 whole entry, looked up) above
Sequence of Protein cereblon/Cyclin-dependent kinase 6 (Mus musculus) (Q64261 whole entry, looked up): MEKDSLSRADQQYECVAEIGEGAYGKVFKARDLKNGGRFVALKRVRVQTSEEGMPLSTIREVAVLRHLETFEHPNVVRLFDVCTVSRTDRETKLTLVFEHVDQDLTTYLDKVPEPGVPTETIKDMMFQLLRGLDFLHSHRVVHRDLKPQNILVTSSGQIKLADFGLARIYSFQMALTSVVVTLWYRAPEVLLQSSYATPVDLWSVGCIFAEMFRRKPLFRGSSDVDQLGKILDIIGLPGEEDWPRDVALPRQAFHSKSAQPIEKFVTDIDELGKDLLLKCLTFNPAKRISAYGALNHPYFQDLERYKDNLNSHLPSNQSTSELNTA
Sequence of Protein cereblon/Cyclin-dependent kinase 6 (Mus musculus) (Q8C7D2 whole entry, looked up): as the sequence (Q8C7D2 whole entry, looked up) above
Sequence of Protein cereblon/Cyclin-dependent kinase 4 (Homo sapiens) (P11802 2-303 limits assumed): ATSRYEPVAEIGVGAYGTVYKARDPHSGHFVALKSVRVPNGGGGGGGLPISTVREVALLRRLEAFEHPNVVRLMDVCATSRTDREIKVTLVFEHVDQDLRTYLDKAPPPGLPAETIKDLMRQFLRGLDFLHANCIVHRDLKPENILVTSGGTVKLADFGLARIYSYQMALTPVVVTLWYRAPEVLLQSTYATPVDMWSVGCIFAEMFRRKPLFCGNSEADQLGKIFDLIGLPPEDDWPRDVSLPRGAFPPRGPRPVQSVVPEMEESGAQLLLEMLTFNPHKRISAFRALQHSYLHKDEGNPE
Sequence of Protein cereblon/Cyclin-dependent kinase 4 (Homo sapiens) (Q96SW2 whole entry partner): as the sequence (Q96SW2 whole entry, looked up) above

Activity [2]: Dose-dependent effect
Activity [3]: Dose-dependent effect
Activity [4]: Tde
Activity [5]: Tde
Activity [6]: Tde
Activity [7]: inactive
Activity [8]: inactive
Cmax [14]: 59.9 µg/mL
Tmax [15]: 15 min
Tmax [16]: 45 min
AUC [17]: 823 µg·h/mL
Activity [18]: inactive
Structure (SMILES): CN(C)C(=O)c1cc2cnc(Nc3ccc(C(=O)NCCCCCCNc4cccc5c4C(=O)N(C4CCC(=O)NC4=O)C5=O)cc3)nc2n1C1CCCC1 (configuration not stated)
Activity [1]: Active
Activity [9]: Dose-dependent effect
Activity [10]: Dose-dependent effect
Activity [11]: Active
Activity [12]: Active
Activity [13]: Active
viability at 0.5 µM [19]: 4.73%
Activity [20]: 6.5%
Activity [21]: 0.081%
viability at 0.5 µM [22]: 85.2%
viability at 1 µM [23]: 55.2%
Activity [24]: 5.54%
Activity [25]: 30.56%
Activity [26]: 73.45%
Activity [27]: 74.09%
